Laboratory results published in ChEMBL document CHEMBL5058577, “EUbOPEN Chemogenomics Library 2 (Multiplex)” (2022).

Test system: U2OS
Assay: Multiplex assay against U2OS
Assay type: toxicity, cell-based
Conditions: human
How it was run: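 Hoechst33342, BioTracker Green Microtubule Cytoskeleton Dye, MitoTracker Red and Annexin V Alexa Fluor 680 were added to live cells at seeding, and imaging on a CQ1 microscope at 37°C and 5% CO2 followed compound addition. Gating by CellPathfinder machine learning separated cells into Hoechst high-intensity objects or normal cells, then normal cells into healthy, pyknosed or fragmented nuclei, then pyknosed cells into mitotic or apoptotic. Per cents of healthy-nucleus cells are reported for the tubulin, mitochondrial-mass and membrane-permeability phenotypes.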

[1] = 12 h, 1 µM, compound concentration 1 uM, replicate 1
[2] = 12 h, 1 µM, compound concentration 1 uM, replicate 2
[3] = 12 h, 10 µM, compound concentration 10 uM, replicate 1
[4] = 12 h, 10 µM, compound concentration 10 uM, replicate 2
[5] = 24 h, 1 µM, compound concentration 1 uM, replicate 1
[6] = 24 h, 1 µM, compound concentration 1 uM, replicate 2
[7] = 24 h, 10 µM, compound concentration 10 uM, replicate 1
[8] = 24 h, 10 µM, compound concentration 10 uM, replicate 2
[9] = 48 h, 1 µM, compound concentration 1 uM, replicate 1
[10] = 48 h, 1 µM, compound concentration 1 uM, replicate 2
[11] = 48 h, 10 µM, compound concentration 10 uM, replicate 1
[12] = 48 h, 10 µM, compound concentration 10 uM, replicate 2

Cc1cccc(NC(=O)CN2CCC(c3ccccn3)CC2)c1.Cl.Cl
Population Apoptotic (%) [1]: 90%
Population Fragmented Nuclei (%) [1]: 27%
Population Healthy Nuclei (%) [1]: 67%
Population Hoechst High Intensity Objects (%) [1]: 1%
Population Membrane Permeable-Phenotype (%) [1]: 5%
Population Mitochondria Different-Phenotype (%) [1]: 2%
Population Mitotic Cells (%) [1]: 9%
Population Normal (%) [1]: 98%
Population Pyknosed Nuclei (%) [1]: 5%
Population Tubulin-Different-Phenotype (%) [1]: 3%
Total Cell Count [1]: 208
Population Apoptotic (%) [2]: 57%
Population Fragmented Nuclei (%) [2]: 17%
Population Healthy Nuclei (%) [2]: 76%
Population Hoechst High Intensity Objects (%) [2]: 0%
Population Membrane Permeable-Phenotype (%) [2]: 4%
Population Mitotic Cells (%) [2]: 42%
Population Normal (%) [2]: 99%
Population Pyknosed Nuclei (%) [2]: 6%
Total Cell Count [2]: 111
Population Apoptotic (%) [3]: 72%
Population Fragmented Nuclei (%) [3]: 34%
Population Healthy Nuclei (%) [3]: 55%
Population Hoechst High Intensity Objects (%) [3]: 2%
Population Membrane Permeable-Phenotype (%) [3]: 8%
Population Mitochondria Different-Phenotype (%) [3]: 6%
Population Mitotic Cells (%) [3]: 27%
Population Normal (%) [3]: 97%
Population Pyknosed Nuclei (%) [3]: 10%
Population Tubulin-Different-Phenotype (%) [3]: 3%
Total Cell Count [3]: 216
Population Apoptotic (%) [4]: 66%
Population Fragmented Nuclei (%) [4]: 21%
Population Healthy Nuclei (%) [4]: 70%
Population Hoechst High Intensity Objects (%) [4]: 1%
Population Membrane Permeable-Phenotype (%) [4]: 12%
Population Mitochondria Different-Phenotype (%) [4]: 7%
Population Mitotic Cells (%) [4]: 33%
Population Normal (%) [4]: 98%
Population Pyknosed Nuclei (%) [4]: 8%
Population Tubulin-Different-Phenotype (%) [4]: 9%
Total Cell Count [4]: 111
Population Apoptotic (%) [5]: 76%
Population Fragmented Nuclei (%) [5]: 22%
Population Healthy Nuclei (%) [5]: 70%
Population Hoechst High Intensity Objects (%) [5]: 3%
Population Membrane Permeable-Phenotype (%) [5]: 5%
Population Mitochondria Different-Phenotype (%) [5]: 3%
Population Mitotic Cells (%) [5]: 23%
Population Normal (%) [5]: 96%
Population Pyknosed Nuclei (%) [5]: 7%
Population Tubulin-Different-Phenotype (%) [5]: 3%
Total Cell Count [5]: 249
Population Apoptotic (%) [6]: 73%
Population Fragmented Nuclei (%) [6]: 21%
Population Healthy Nuclei (%) [6]: 67%
Population Hoechst High Intensity Objects (%) [6]: 0%
Population Membrane Permeable-Phenotype (%) [6]: 7%
Population Mitochondria Different-Phenotype (%) [6]: 4%
Population Mitotic Cells (%) [6]: 26%
Population Normal (%) [6]: 99%
Population Pyknosed Nuclei (%) [6]: 11%
Population Tubulin-Different-Phenotype (%) [6]: 5%
Total Cell Count [6]: 135
Population Apoptotic (%) [7]: 85%
Population Fragmented Nuclei (%) [7]: 32%
Population Healthy Nuclei (%) [7]: 55%
Population Hoechst High Intensity Objects (%) [7]: 3%
Population Membrane Permeable-Phenotype (%) [7]: 6%
Population Mitochondria Different-Phenotype (%) [7]: 3%
Population Mitotic Cells (%) [7]: 14%
Population Normal (%) [7]: 96%
Population Pyknosed Nuclei (%) [7]: 11%
Population Tubulin-Different-Phenotype (%) [7]: 2%
Total Cell Count [7]: 243
Population Apoptotic (%) [8]: 75%
Population Fragmented Nuclei (%) [8]: 20%
Population Healthy Nuclei (%) [8]: 73%
Population Hoechst High Intensity Objects (%) [8]: 2%
Population Membrane Permeable-Phenotype (%) [8]: 17%
Population Mitochondria Different-Phenotype (%) [8]: 5%
Population Mitotic Cells (%) [8]: 25%
Population Normal (%) [8]: 97%
Population Pyknosed Nuclei (%) [8]: 6%
Population Tubulin-Different-Phenotype (%) [8]: 10%
Total Cell Count [8]: 131
Population Apoptotic (%) [9]: 82%
Population Fragmented Nuclei (%) [9]: 18%
Population Healthy Nuclei (%) [9]: 72%
Population Hoechst High Intensity Objects (%) [9]: 2%
Population Membrane Permeable-Phenotype (%) [9]: 6%
Population Mitochondria Different-Phenotype (%) [9]: 3%
Population Mitotic Cells (%) [9]: 17%
Population Normal (%) [9]: 97%
Population Pyknosed Nuclei (%) [9]: 8%
Population Tubulin-Different-Phenotype (%) [9]: 3%
Total Cell Count [9]: 341
Population Apoptotic (%) [10]: 94%
Population Fragmented Nuclei (%) [10]: 17%
Population Hoechst High Intensity Objects (%) [10]: 3%
Population Membrane Permeable-Phenotype (%) [10]: 2%
Population Mitotic Cells (%) [10]: 5%
Population Normal (%) [10]: 96%
Population Pyknosed Nuclei (%) [10]: 10%
Population Tubulin-Different-Phenotype (%) [10]: 2%
Total Cell Count [10]: 182
Population Apoptotic (%) [11]: 96%
Population Fragmented Nuclei (%) [11]: 29%
Population Healthy Nuclei (%) [11]: 60%
Population Hoechst High Intensity Objects (%) [11]: 3%
Population Membrane Permeable-Phenotype (%) [11]: 6%
Population Mitochondria Different-Phenotype (%) [11]: 6%
Population Mitotic Cells (%) [11]: 3%
Population Normal (%) [11]: 96%
Population Pyknosed Nuclei (%) [11]: 9%
Population Tubulin-Different-Phenotype (%) [11]: 3%
Total Cell Count [11]: 303
Population Apoptotic (%) [12]: 83%
Population Fragmented Nuclei (%) [12]: 19%
Population Healthy Nuclei (%) [12]: 74%
Population Membrane Permeable-Phenotype (%) [12]: 10%
Population Mitochondria Different-Phenotype (%) [12]: 4%
Population Mitotic Cells (%) [12]: 16%
Population Pyknosed Nuclei (%) [12]: 6%
Population Tubulin-Different-Phenotype (%) [12]: 4%
Total Cell Count [12]: 198
